# Results from different studies.
# Compare with care: the assays were run in different laboratories.
# Target: Serine/threonine-protein kinase PAK 6 (PAK6, Homo sapiens, UniProt Q9NQU5)
Structure (SMILES),observed,method,tested at,remaining binding [%]
CCN1CCN(Cc2ccc(C(=O)Nc3ccc(C)c(Oc4ccc5c(c4)CC(=O)N5)c3)cc2C(F)(F)F)CC1,binding,competition with immobilised ligand,1 µM,100
O=C(c1ccc(Nc2ncc(Cl)c(-c3ccc(Cl)s3)n2)cc1)N1CCC(N2CCCC2)CC1,binding,competition with immobilised ligand,1 µM,52
C[C@H]1CCN(c2nccc(-c3cnn4ncccc34)n2)C1,binding,,1 µM,80
CNC(=O)Nc1ccc2c(c1)CC[C@@]21OC(=O)N(CC(=O)N(Cc2ccc(F)cc2)[C@@H](C)C(F)(F)F)C1=O,cell-free assay,competition with immobilised ligand,1 µM,91
CN(C)c1ncc(F)c(-c2cnn3ncccc23)n1,binding,,1 µM,100
O=C(NC[C@@H]1[C@H]2CN(C(=O)OCc3cc(C(F)(F)F)cc(C(F)(F)F)c3)C[C@@H]12)c1ccc2[nH]nnc2c1,cell-free assay,competition with immobilised ligand,1 µM,93
COc1cnc(Nc2cccc(S(N)(=O)=O)c2)nc1N1CCN(c2ccccc2)C(=O)C1,binding,competition with immobilised ligand,1 µM,100
O=C(Nc1c[nH]nc1C(=O)NC1CCNCC1)c1cc(F)cc(F)c1,binding,competition with immobilised ligand,1 µM,100
O=C(c1ccc(Nc2ncc(Cl)c(-c3cc4ccccc4s3)n2)cc1)N1CCC(N2CCCC2)CC1,binding,competition with immobilised ligand,1 µM,62
CN(CCCC(F)(F)F)c1nccc(-c2cnn3ncccc23)n1,binding,,1 µM,100
COc1cnc(Nc2cccc(S(N)(=O)=O)c2)nc1N1CCN(c2ccccc2)CC1,binding,competition with immobilised ligand,1 µM,100
CO[C@@H](C)c1c(Nc2ccc([C@@H](N(C)C(=O)C3CCS(=O)(=O)CC3)C(F)(F)F)cc2)cnc2cc(Cl)nn12,cell-free assay,competition with immobilised ligand,1 µM,100
FC(F)(F)Oc1cccc(-c2cnc3ccc(-c4ccncc4)nn23)c1,cell-free assay,competition with immobilised ligand,5 µM,53
CC1CCCN1c1nccc(-c2cnn3ncccc23)n1 (centres unmarked),binding,,1 µM,100
CS(=O)(=O)N1CCCC(NC(=O)[C@H](CCC2CCCCC2)NC(=O)c2ccc(CNC(=O)c3cnc4ccccn34)cc2)C1 (some centres unmarked),cell-free assay,competition with immobilised ligand,0.1 µM,100
c1cnn2ncc(-c3ccnc(N4CCC45COC5)n3)c2c1,binding,,1 µM,81
C[C@H](c1ccnc(Nc2nc3ccc(-c4cc(N(C)C)ncn4)cc3[nH]2)c1)N1CCN(C(=O)CC(F)(F)F)CC1,cell-free assay,competition with immobilised ligand,0.1 µM,100
O=C(NCCCN1CCOCC1)c1ccc(Nc2ncc(Cl)c(-c3ccc(Cl)s3)n2)cc1,binding,competition with immobilised ligand,1 µM,74
CN(C)C(=O)Cn1cc(-c2nc(C3(c4ccc(-c5cnc(N)nc5)cc4)CC3)no2)cn1,cell-free assay,competition with immobilised ligand,1 µM,100
CN(C)c1nccc(-c2cnc3ncccn23)n1,binding,,1 µM,98
